Source: PubChem BioAssay (several laboratories)
LGR2 antag: inhibitors of bursicon-induced LGR2 CRE-luciferase signal, primary screen, cell-based, HEK293, CRE-luciferase reporter, bursicon stimulation. AID 720647, 2013. bursicon-stimulated, 4 h. 380,000 tested, 0.35% active. inhibition, % at 9.99 µM;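 active = drop in luminescence signal, shown as inhibition above about 50% in the replicate tests, limit read from the data, passing the limit was not always enough; inconclusive = probably only some replicates passing the limit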;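 also: agonist challenge used bursicon conditioned medium at about half maximal strength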
TROY NFkB inh: inhibitors of TROY-driven NF-kB signaling, primary screen, Q293 LMP1-TROYcd cells, NF-kB luciferase, uHTS; Q293 LMP1-TROYcd NF-kB luciferase reporter, 4 h; inhibition, % at 10 µM; 360,000 tested, 0.98% active; AID 1347056, 2019;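 active = compounds whose plate-normalised and pattern-corrected inhibition of the luciferase reporter signal at the single screening dose is 50% or more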
FN deposition inh: inhibitors of fibronectin matrix deposition, primary screen, AH1F cells, Alexa488-fibronectin fluorescence, plate reader; AH1F fibroblasts, overnight; 350,000 tested, 0.086% active; inhibition, % at 12.6 µM;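 active = mean inhibition across replicates of 30% or more, regardless of how many single replicates reach that level; inconclusive = mean under 30% yet at least half of replicates reach 30%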;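 also: positive control wells lacked labelled fibronectin entirely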
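Material: AH1F fibroblasts assembling fluorescent fibronectin matrix; amount: 10000 AH1F cells/well; medium: DMEM, 2% serum; reagent: Alexa488-fibronectin, 24 nM final in well; dosing: single compound dose, delivered by pin transfer; incubation: 1 h adhesion, overnight exposure; detection: fluorescence after three HBSS washes, excitation 485 nm, emission 525 nm; measure: fibronectin deposition inhibition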
EWS-Fli block: EWS/Fli-driven NR0B1 reporter inhibitors, primary screen, A673 cells, NR0B1 luciferase, luminescence, MLPCN library | viability-normalised | inhibition, % at 12.6 µM | 350,000 tested, 0.67% active;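 active = mean inhibition of at least 50% after viability correction, with every replicate also passing that limit; inconclusive = mean reaches 50% but only one of two replicates passes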;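 also: firefly luciferase signal divided by Alamar Blue viability fluorescence both relative to DMSO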
TWEAK-Fn14 inh: inhibitors of TWEAK-Fn14 signaling, primary screen, luciferase reporter cells, uHTS | AID 1159606, 2016 | inhibition, % at 10 µM | 360,000 tested, 2% active | TWEAK-stimulated Fn14 reporter cells, luciferase luminescence, 8 h; in the data active = inhibition above about 50%
Xi reactivation: activators of inactive X chromosome reactivation, primary screen, imaging, XiGFP fibroblasts, GFP high-content imaging, set 2; 360,000 tested, 0.055% active; activation, % at 7.58 µM; XiGFP mouse fibroblasts, % GFP-positive cells imaging, 3 d; cells co-treated with 5-aza-dC sensitizer; scaled so ellipticine positive control = 100%; AID 743238, 2013;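 active = mean normalized replicate activation at least 10% and every replicate at or above 10%; inconclusive = only one of the two criteria met; inactive = mean below 10% and not all replicates reach 10%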;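 also: 0% = median of on-plate neutral control wells and 100% = ellipticine 6 µM median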
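Assay system: SV40-immortalized XiGFP fibroblast cells, line 68-5-11; buffer or medium: DMEM plus 5-aza-dC sensitizer; compound: one concentration, pinned; timing: compounds 3 days, fix/stain 15 min at room temperature; benchmarks: positive control ellipticine, 6 µM final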
Starred values were filed as active, the others as inactive; i = inactive; ? = inconclusive; / = not tested or not shown; ! = not active in a repeat. Most compounds without a hit are left out; they make up all but 2.3% or so of the library.

SMILES	LGR2 antag	TROY NFkB inh	FN deposition inh	EWS-Fli block	TWEAK-Fn14 inh	Xi reactivation
CCOC(=O)c1c(C)oc2c1c(C(c1cccnc1)N1CCOCC1)c(O)c1ccccc12 (stereo unspecified)	/	-9	/	/	98*	/
CCCCN(CC)c1nc(-c2ccncc2)nc2ccccc12	/	26	/	/	57*	/
Cc1noc(C)c1NC(=O)Nc1ccc2c(c1)C(=O)N([C@H](C)CO)C[C@H](C)[C@H](CN(C)S(=O)(=O)c1ccc(Cl)cc1)O2	18	/	/	1	/	0
Cc1ccc(C(=O)Sc2cccccc2=O)cc1	1	-32	10	34	102*	9
Cc1ccsc1C(=O)Nc1ccc2c(c1)OCCO2	38	-16	-6	/	33	0
Cc1ccc2c(c1)CCCN2C(=O)CCc1nc2ccccc2c(=O)[nH]1	16	6	25	65*	9	2
Cc1cccc(NC(=O)c2cc3ccccc3c(=O)o2)n1	-28	-34	-5	-60	51*	0
COc1ccc(-c2coc3c(C(=O)Nc4cccc(C(C)=O)c4)cccc23)c(C)c1	11	22	4	-23	8	0
O=C(Nc1ccc(F)cc1)N1CCCCN2[C@@H](CO)[C@@H](c3ccc(C#Cc4ccccc4)cc3)[C@@H]2C1	-6	/	12	63*	/	0
CNc1nc(C(=O)O)nc(N2CCOCC2)n1	4	11	/	-4	9	/
COc1ccc2c3c(n(C)c2c1)[C@@H](CO)N(C)CC31CN(S(C)(=O)=O)C1	-14	/	/	-7	/	0
Cc1cc(O)c(C(C)C)cc1NC(=O)Nc1ccc([N+](=O)[O-])cc1	/	-27	-6	-10	4	0
C[C@@H]1CCCCO[C@H](CN(C)C(=O)Nc2ccc(F)cc2)[C@@H](C)CN([C@@H](C)CO)C(=O)c2cc(NC(=O)NC3CCCCC3)ccc2O1	20	/	/	4	/	0
O=C(c1ccc2c(=O)n(CCc3ccccc3)c(=O)[nH]c2c1)N1CCN(c2ccc(F)cc2)CC1	0	58*	-6	35	74*	0
CC(=O)Nc1cccc(-c2ccnc3c2CC(C)(C(=O)NCCC(F)(F)F)O3)c1 (stereo unspecified)	-11	8	20	33	25	0
COC(=O)c1ccc(-n2c(C)ccc2-c2ccccc2)cc1	-56	-28	/	1	7	/
CS(=O)(=O)N1CCN(c2ccnc3cc(Cl)ccc23)CC1	3	21	-5	0	67*	0
CO[C@H]1CN(C)C(=O)c2cc(NC(=O)Nc3cc(Cl)cc(Cl)c3)ccc2OC[C@H](C)NC[C@H]1C	-20	/	32*!	7	/	0
CCOC(=O)/C(C#N)=C/c1cc(C)n(-c2ccc(C)cc2)c1C	-3	50*	/	/	42	/
Cc1ccc(NC(=O)CSc2nnc3ccccn23)c(Cl)c1	-19	-30	8	-61	-9	0
CCCC(=O)Nc1ccc2c(c1)C(=O)N(C)[C@@H]1CC[C@H](CC(=O)NCC3CC3)O[C@H]1CO2	-3	/	4	1	/	0
CCOC(=O)c1ccc(NC(=O)Cn2ncc(Cl)c(Cl)c2=O)cc1	10	75*	32*	37	99*	1
N#Cc1ccc(-c2ccc(C3[C@@H]4CN(C(=O)C5CC5)C[C@H]3N4)cc2)cc1 (stereo partly specified)	90*	/	-5	-11	/	0
Cc1nnc(C)c2c(C)n(-c3ccc4ncccc4c3)c(C)c12	-14	52*	-3	-11	1	0
COCCNC(=O)c1cc2c(c(-c3cccc(-c4cccc(OC)c4)c3)n1)[C@H](CCO)N(S(=O)C(C)(C)C)C2 (stereo partly specified)	13	3	11	8	-9	0
SMILES	LGR2 antag	TROY NFkB inh	FN deposition inh	EWS-Fli block	TWEAK-Fn14 inh	Xi reactivation
O=C(Nc1nc(-c2cccs2)c(C(=O)C(F)(F)F)s1)c1ccccc1	6	60*	0	11	56*	0
Cc1ccc(S(=O)(=O)Nc2ccc3c(c2)C(=O)N([C@H](C)CO)C[C@H](C)[C@H](CN(C)C(=O)c2ccccc2)OCCCC[C@@H](C)O3)cc1	-9	/	2	-12	/	0
CNC[C@@H]1Oc2ncc(C#Cc3ccc(OC)c(OC)c3)cc2C(=O)N([C@H](C)CO)C[C@@H]1C	-8	/	-2	-14	/	0
Cc1nn(-c2ccccc2)c(C)c1NC(=O)COc1ccc2ccccc2c1	38	55*	/	12	45	/
COc1ccc(C(NC(=O)C2CCN(CCOc3ccc(F)cc3)CC2)c2cccs2)cc1 (stereo unspecified)	3	11	-7	10	-3	0
CCN(CC)c1ccc2cc(-c3nc(-c4ccc(OC)cc4)cs3)c(=O)oc2c1	-13	/	i	/	/	115*
CCOc1cc(CNc2ccc3c(c2)OCCO3)cc(Br)c1OCC(N)=O	/	64*	/	/	88*	/
CCCN1[C@H](C(=O)N(C)C)[C@@H](CO)[C@@H]2Cn3c(ccc(-c4ccccc4OC)c3=O)[C@@H]21	21	/	/	-5	/	0
CC1=C(C(=O)OCCBr)C(c2cccc3ccccc23)NC(=O)N1 (stereo unspecified)	5	6	4	-5	53*	0
COc1ccc(NC(=O)Nc2ccc3c(c2)C(=O)N([C@@H](C)CO)C[C@@H](C)[C@@H](CN(C)Cc2ccc(-c4ccccc4)cc2)O3)cc1	-1	/	/	4	/	0
O=C(N[C@H]1CC[C@H](CCNS(=O)(=O)c2ccc(F)cc2)O[C@@H]1CO)C1CCOCC1	13	/	/	5	/	0
C[C@@H]1CN([C@@H](C)CO)C(=O)c2cccc(NC(=O)Nc3ccc(F)cc3)c2O[C@@H]1CN(C)S(=O)(=O)c1cn(C)cn1	15	/	/	-2	/	0
CCN(CC)CCN(C(=O)c1ccccc1OC)c1nc2ccc(F)cc2s1	-16	76*	6	-10	-27	0
O=C(Cc1ccncc1)N[C@H]1CC[C@@H](CCn2cc(-c3ccccc3F)nn2)O[C@@H]1CO	14	/	2	3	/	1
CCOC(=O)c1sc(NC(=O)CSc2nc(C)cc(C)n2)c(C#N)c1C	/	23	-6	/	0	/
Cc1cc(/C=C(\C#N)C(=O)Nc2ccc(Cl)cc2)c(C)n1-c1ccc(N2CCOCC2)c([N+](=O)[O-])c1	39	3	2	10	42	0
COc1ccccc1-c1cc(C(F)(F)F)nc(S(=O)(=O)CCCC(=O)NCc2ccc(F)cc2)n1	23	84*	-5	-7	99*	0
O=C(NCCN1CCN(c2ccccc2F)CC1)c1ccc2nc3ccccc3c(=O)n2c1	-7	21	2	-22	67*	0
OCCN(CCO)CC(O)COc1ccc(C23CC4CC(CC(C4)C2)C3)cc1 (stereo unspecified)	-7	47	0	/	77*	0
